Experimental data from different studies.

`O=C(O)c1cn(C2CC2)c2cc(N3CCNCC3)c(F)cc2c1=O` gave an MIC of 2 µM (Klebsiella aerogenes; microbial growth; ATCC35029).
For `O=C(O)c1cccnc1Nc1cccc(C(F)(F)F)c1`, the GI50 was greater than 30 µM (U-87 MG; cell growth or viability, SRB; 48 h).
With `Cc1cc(C)nc(SCC(=O)c2cccs2)n1` the EC50 was greater than 64 µM (Leishmania infantum; parasite growth; mouse Macrophage; intracellular, amastigote).
The EC50 of `C=CC(=O)NC1CCN(c2ncc3ncnc(Nc4ccc(Oc5ccc6c(c5)ncn6C)c(C)c4)c3n2)CC1` is reported as 0.22 µM (HCC15; cell growth or viability).
`CC(=NNC(=O)COc1ccc2c(C)c(Cc3ccccc3)c(=O)oc2c1C)c1ccc(Br)cc1` has a viability of 66% (HCT-116; cell growth or viability, MTT; 0.2 µg/mL).
With `COc1ccc(C(=O)CSc2nc(C)cc(C)c2C#N)cc1` the EC50 was 25.2 µM (Leishmania infantum; parasite growth; mouse Macrophage; intracellular, amastigote).
`Cl.O=C(O)CNC(=O)c1ccc(NC(=O)c2cc(Br)c(Br)[nH]2)c(N2CCNCC2)c1` has an MIC of greater than 32 µg/mL (Klebsiella aerogenes; microbial growth, broth dilution; ATCC13408).
`Cc1cc(C)c(C#N)c(OCC(=O)c2ccccc2)n1` has an EC50 of greater than 64 µM (Leishmania infantum; parasite growth; mouse Macrophage; intracellular, amastigote).
With `CC(C)(C)OC(=O)N[C@H]1CCN(c2cc(C(=O)NCC(=O)O)ccc2NC(=O)c2cc(Br)c(Br)[nH]2)C1` the MIC was greater than 32 µg/mL (Klebsiella aerogenes; microbial growth, broth dilution; ATCC13408).
`Cc1cc(C)c(C#N)c(SCC(=O)c2ccccc2C)n1` has an EC50 of 7.38 µM (Leishmania infantum; parasite growth; mouse Macrophage; intracellular, amastigote).
The MIC of `Cl.N[C@@H]1CCN(c2cc(C(=O)NCC(=O)O)ccc2NC(=O)c2cc(Br)c(Br)[nH]2)C1` is reported as greater than 32 µg/mL (Klebsiella aerogenes; microbial growth, broth dilution; ATCC13408).
`O=C(O)c1ccccc1Nc1cccc(C(F)(F)F)c1` gave a GI50 of greater than 30 µM (U-87 MG; cell growth or viability, SRB; 48 h).
